In ChEMBL document CHEMBL1926538, “3,5-Disubstituted-thiazolidine-2,4-dione analogs as anticancer agents: design, synthesis and biological characterization” (Eur J Med Chem, 2012):
Activity calls are given as the source filed them. The rule behind the calls is not given here.

Legend:
[1] = test system: U-937; experiment: Induction of apoptosis in human U937 cells assessed as necrotic cells at 3 uM after 18 hrs by annexinV-propidium iodide staining-based flow cytometric analysis (reference value: 0.7%); assay type: functional
[2] = biological target: Dual specificity mitogen-activated protein kinase kinase 2 (Homo sapiens) (UniProt P36507); experiment: Inhibition of MEK2 at 10 uM
[3] = Inhibition of PKA at 10 uM
[4] = test system: U-937; experiment: Cell cycle arrest in human U937 cells assessed as sub-diploid apoptotic fraction at 10 uM after 24 hrs by propidium iodide staining-based flow cytometric analysis; assay type: functional
In short: (§1)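 Cells cultured in RPMI 1640 with 10% FBS and treated 24 h at the indicated concentrations. Stained with propidium iodide for 4 h at 4 °C in the dark. Flow cytometry gave the percentage of cells in G₀/G₁, S, G₂/M and sub-G₁ phases.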

[5] = test system: U-937; experiment: Induction of apoptosis in human U937 cells assessed as necrotic cells at 10 uM after 18 hrs by annexinV-propidium iodide staining-based flow cytometric analysis (reference value: 0.7%); assay type: functional
[6] = biological target: RAF proto-oncogene serine/threonine-protein kinase (Homo sapiens) (UniProt P04049); experiment: Inhibition of raf-mediated MEK phosphorylation in human U937 cells at 3 uM after 1 hr by Western blot analysis; assay type: cell-based; settings: U-937
In short: (§2)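 Cells in RPMI 1640 with 10% heat-inactivated FBS, 37 °C, 5% CO2; treated in growing medium (DU145 24 h; U937 1 h at 5 × 10⁵/mL). Lysed by sonication in SDS sample buffer with protease inhibitors plus 1 mM orthovanadate and pyrophosphate, boiled 5 min. Blots blocked in 5% milk, primary antibodies 1:1000 overnight at 4 °C, HRP secondary 1:2000, chemiluminescence; α-tubulin loading control.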

[7] = biological target: Protein kinase C beta type (Homo sapiens) (UniProt P05771); experiment: Inhibition of PKCbeta2 at 10 uM
[8] = biological target: 5'-AMP-activated protein kinase catalytic subunit alpha-2 (Homo sapiens) (UniProt P54646); experiment: Activation of AMPK in human U937 cells assessed as increase in phosphorylated AMPK level at 1 to 10 uM after 1 hr by Western blot analysis; assay type: cell-based; settings: U-937
In short: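 Cells at 5 × 10⁵/mL in growing medium, RPMI 1640 with 10% heat-inactivated FBS, 37 °C, 5% CO₂, exposed 1 h. Lysed by sonication in SDS sample buffer with protease inhibitors plus 1 mM orthovanadate and pyrophosphate, boiled 5 min. Immunoblot probed with rabbit polyclonal anti-phospho-AMPK (Thr172) 1:1000, HRP secondary, chemiluminescence. α-Tubulin reprobe as loading control. One of three independent experiments shown.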

[9] = biological target: Serine/threonine-protein kinase Sgk1 (Homo sapiens) (UniProt O00141); experiment: Inhibition of SGK1 at 10 uM
[10] = biological target: RAF proto-oncogene serine/threonine-protein kinase (Homo sapiens) (UniProt P04049); experiment: Inhibition of Raf-mediated ERK phosphorylation in human DU145 cells at 10 to 20 uM after 24 hrs by Western blot analysis; assay type: cell-based; settings: DU-145; in short: as §2
[11] = biological target: RAF proto-oncogene serine/threonine-protein kinase (Homo sapiens) (UniProt P04049); experiment: Inhibition of […] phosphorylation in human U937 cells 1 to 10 uM after 1 hr by Western blot analysis; assay type: cell-based; settings: U-937
In short: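 U937 cells at 5 × 10^5/mL were exposed to compound for 1 h, then sonicated in SDS/DTT sample buffer with protease inhibitors plus 1 mM orthovanadate and pyrophosphate, and boiled 5 min. Blots were blocked in 5% milk, probed with primary antibody overnight at 4 °C and 1:2000 HRP secondary, and read by chemiluminescence. α-Tubulin reprobe served as loading control. Blots shown represent one of three experiments.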

[12] = biological target: Dual specificity tyrosine-phosphorylation-regulated kinase 1A (Homo sapiens) (UniProt Q13627); experiment: Inhibition of DYRK1a at 10 uM
[13] = test system: U-937; experiment: Induction of apoptosis in human U937 cells assessed as early apoptotic cells at 3 uM after 6 hrs by annexinV-propidium iodide staining-based flow cytometric analysis (reference value: 4.6%); assay type: functional
[14] = biological target: MAP kinase p38 (Homo sapiens) (UniProt O15264+Q15759+Q16539+P53778); experiment: Inhibition p38 phosphorylation in human U937 cells at 1 to 10 uM after 1 hr by Western blot analysis; assay type: cell-based; settings: U-937
In short: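 p38 blot in U937: cells at 5 × 10⁵/mL in RPMI 1640 plus 10% FBS, exposed 1 h, sonicated in SDS sample buffer containing phosphatase inhibitors, boiled; immunoblot with primary antibody overnight at 4 °C, HRP secondary, chemiluminescent detection.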

[15] = test system: U-937; experiment: Cell cycle arrest in human U937 cells assessed as accumulation at S-phase at 10 uM after 24 hrs by propidium iodide staining-based flow cytometric analysis; assay type: functional; in short: as §1
[16] = biological target: Rho-associated protein kinase 2 (Homo sapiens) (UniProt O75116); experiment: Inhibition of ROCK2 at 10 uM
[17] = test system: U-937; experiment: Induction of apoptosis in human U937 cells assessed as necrotic cells at 10 uM after 6 hrs by annexinV-propidium iodide staining-based flow cytometric analysis (reference value: 1.2%); assay type: functional
[18] = biological target: Serine/threonine-protein kinase pim-2 (Homo sapiens) (UniProt Q9P1W9); experiment: Inhibition of PIM2 at 10 uM
[19] = biological target: Mitogen-activated protein kinase 3 (Homo sapiens) (UniProt P27361); experiment: Inhibition of Erk1 at 10 uM
[20] = Growth inhibition of human NCI60 cells; assay type: functional
[21] = test system: U-937; experiment: Induction of apoptosis in human U937 cells assessed as late apoptotic cells at 3 uM after 6 hrs by annexinV-propidium iodide staining-based flow cytometric analysis (reference value: 13.8%); assay type: functional
[22] = test system: U-937; experiment: Induction of apoptosis in human U937 cells assessed as viable cells at 3 uM after 18 hrs by annexinV-propidium iodide staining-based flow cytometric analysis (reference value: 87.2%); assay type: functional; settings: U-937, 18 h, read-out: Activity
[23] = test system: U-937; experiment: Induction of apoptosis in human U937 cells assessed as viable cells at 10 uM after 3 hrs by annexinV-propidium iodide staining-based flow cytometric analysis (reference value: 86.3%); assay type: functional; settings: U-937, 3 h, read-out: Activity
[24] = test system: U-937; experiment: Induction of apoptosis in human U937 cells assessed as necrotic cells at 3 uM after 6 hrs by annexinV-propidium iodide staining-based flow cytometric analysis (reference value: 1.2%); assay type: functional
[25] = test system: U-937; experiment: Cell cycle arrest in human U937 cells assessed as decrease in G1/G0-phase population at 10 uM after 24 hrs by propidium iodide staining-based flow cytometric analysis; assay type: functional; in short: as §1
[26] = test system: U-937; experiment: inhibition of PI3K-mediated 4-EBP1 phosphorylation in human U937 cells 1 to 10 uM after 1 hr by Western blot analysis; assay type: cell-based; in short: as §2
[27] = test system: U-937; experiment: Induction of apoptosis in human U937 cells assessed as early apoptotic cells at 3 uM after 3 hrs by annexinV-propidium iodide staining-based flow cytometric analysis (reference value: 2.8%); assay type: functional
[28] = biological target: 5'-AMP-activated protein kinase catalytic subunit alpha-2 (Homo sapiens) (UniProt P54646); experiment: Inhibition of AMPK at 10 uM
[29] = biological target: Mitogen-activated protein kinase 1 (Homo sapiens) (UniProt P28482); experiment: Inhibition of Erk2 at 10 uM
[30] = test system: DU-145; experiment: Induction of apoptosis in human DU145 cells assessed as viable cells at 20 uM after 24 hrs by annexinV-propidium iodide staining-based flow cytometric analysis (reference value: 89%); assay type: functional; settings: DU-145, 24 h, read-out: Activity

Chain of RAF proto-oncogene serine/threonine-protein kinase (Homo sapiens) (P04049 whole entry): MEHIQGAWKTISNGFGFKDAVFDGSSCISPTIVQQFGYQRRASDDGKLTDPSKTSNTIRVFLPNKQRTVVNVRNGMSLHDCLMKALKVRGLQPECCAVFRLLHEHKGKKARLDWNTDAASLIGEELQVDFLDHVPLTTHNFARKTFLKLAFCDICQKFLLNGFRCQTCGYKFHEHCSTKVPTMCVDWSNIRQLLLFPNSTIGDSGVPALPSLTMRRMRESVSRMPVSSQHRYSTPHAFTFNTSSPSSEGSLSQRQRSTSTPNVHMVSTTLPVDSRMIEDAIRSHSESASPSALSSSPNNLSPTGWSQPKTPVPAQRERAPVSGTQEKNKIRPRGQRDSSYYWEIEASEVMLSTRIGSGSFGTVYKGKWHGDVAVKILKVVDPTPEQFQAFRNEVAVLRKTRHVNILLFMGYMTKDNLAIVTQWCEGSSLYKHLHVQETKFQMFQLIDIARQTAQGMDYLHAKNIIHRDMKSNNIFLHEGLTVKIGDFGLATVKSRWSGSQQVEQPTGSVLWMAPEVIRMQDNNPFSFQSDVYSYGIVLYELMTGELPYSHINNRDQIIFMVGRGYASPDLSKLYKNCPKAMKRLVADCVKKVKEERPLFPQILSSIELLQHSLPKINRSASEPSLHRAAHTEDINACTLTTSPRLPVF
Chain of 5'-AMP-activated protein kinase catalytic subunit alpha-2 (Homo sapiens) (P54646 whole entry, looked up): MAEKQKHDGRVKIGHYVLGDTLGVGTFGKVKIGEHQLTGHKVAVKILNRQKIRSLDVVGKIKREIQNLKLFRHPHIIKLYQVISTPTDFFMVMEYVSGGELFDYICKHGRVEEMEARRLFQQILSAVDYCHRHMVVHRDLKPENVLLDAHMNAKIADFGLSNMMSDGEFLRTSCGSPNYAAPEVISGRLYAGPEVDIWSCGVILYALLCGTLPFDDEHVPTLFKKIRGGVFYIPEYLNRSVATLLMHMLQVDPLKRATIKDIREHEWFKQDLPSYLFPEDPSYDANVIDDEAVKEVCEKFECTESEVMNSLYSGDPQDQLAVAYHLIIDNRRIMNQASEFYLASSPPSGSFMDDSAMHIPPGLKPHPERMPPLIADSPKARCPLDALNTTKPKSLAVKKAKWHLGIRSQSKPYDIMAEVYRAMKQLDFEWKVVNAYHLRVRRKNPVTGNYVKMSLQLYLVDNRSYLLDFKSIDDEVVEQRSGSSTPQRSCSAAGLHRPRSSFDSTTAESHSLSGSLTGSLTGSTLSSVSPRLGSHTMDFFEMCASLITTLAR
Chain of Serine/threonine-protein kinase pim-2 (Homo sapiens) (Q9P1W9 whole entry, looked up): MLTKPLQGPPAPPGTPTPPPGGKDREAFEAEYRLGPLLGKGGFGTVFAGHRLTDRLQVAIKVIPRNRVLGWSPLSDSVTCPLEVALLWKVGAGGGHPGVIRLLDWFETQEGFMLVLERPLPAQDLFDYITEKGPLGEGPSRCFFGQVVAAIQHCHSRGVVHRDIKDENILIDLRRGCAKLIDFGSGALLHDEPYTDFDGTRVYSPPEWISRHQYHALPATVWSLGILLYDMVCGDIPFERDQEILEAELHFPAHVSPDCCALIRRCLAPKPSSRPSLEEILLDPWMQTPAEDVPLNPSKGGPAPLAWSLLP
Chain of Protein kinase C beta type (Homo sapiens) (P05771 2-671 limits assumed): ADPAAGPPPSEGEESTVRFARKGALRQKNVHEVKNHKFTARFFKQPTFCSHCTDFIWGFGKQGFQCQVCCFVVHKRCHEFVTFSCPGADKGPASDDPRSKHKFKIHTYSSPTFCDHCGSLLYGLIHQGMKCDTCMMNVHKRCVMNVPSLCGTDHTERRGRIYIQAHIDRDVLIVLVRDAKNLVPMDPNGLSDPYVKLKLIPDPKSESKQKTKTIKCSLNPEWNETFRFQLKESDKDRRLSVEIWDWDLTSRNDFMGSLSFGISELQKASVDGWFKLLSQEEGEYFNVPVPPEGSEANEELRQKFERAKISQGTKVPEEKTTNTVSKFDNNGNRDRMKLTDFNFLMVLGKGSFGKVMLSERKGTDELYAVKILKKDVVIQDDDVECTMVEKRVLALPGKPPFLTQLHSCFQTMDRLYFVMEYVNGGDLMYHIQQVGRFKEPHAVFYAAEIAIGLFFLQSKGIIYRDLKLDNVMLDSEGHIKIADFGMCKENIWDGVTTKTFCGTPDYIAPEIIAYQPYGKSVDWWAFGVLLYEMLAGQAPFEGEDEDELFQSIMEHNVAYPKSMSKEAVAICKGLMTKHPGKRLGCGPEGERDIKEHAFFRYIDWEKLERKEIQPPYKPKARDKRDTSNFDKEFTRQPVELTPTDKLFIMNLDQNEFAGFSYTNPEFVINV
Chain of Mitogen-activated protein kinase 1 (Homo sapiens) (P28482 whole entry): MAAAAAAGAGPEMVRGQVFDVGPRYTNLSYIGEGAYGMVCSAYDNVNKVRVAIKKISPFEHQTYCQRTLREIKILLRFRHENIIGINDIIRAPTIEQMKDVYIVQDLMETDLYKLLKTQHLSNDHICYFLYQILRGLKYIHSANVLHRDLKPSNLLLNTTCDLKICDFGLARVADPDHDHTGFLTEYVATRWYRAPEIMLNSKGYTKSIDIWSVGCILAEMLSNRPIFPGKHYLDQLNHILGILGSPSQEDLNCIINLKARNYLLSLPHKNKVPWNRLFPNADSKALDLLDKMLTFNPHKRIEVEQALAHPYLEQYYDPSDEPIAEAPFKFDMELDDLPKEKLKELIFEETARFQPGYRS
Chain of Mitogen-activated protein kinase 3 (Homo sapiens) (P27361 whole entry): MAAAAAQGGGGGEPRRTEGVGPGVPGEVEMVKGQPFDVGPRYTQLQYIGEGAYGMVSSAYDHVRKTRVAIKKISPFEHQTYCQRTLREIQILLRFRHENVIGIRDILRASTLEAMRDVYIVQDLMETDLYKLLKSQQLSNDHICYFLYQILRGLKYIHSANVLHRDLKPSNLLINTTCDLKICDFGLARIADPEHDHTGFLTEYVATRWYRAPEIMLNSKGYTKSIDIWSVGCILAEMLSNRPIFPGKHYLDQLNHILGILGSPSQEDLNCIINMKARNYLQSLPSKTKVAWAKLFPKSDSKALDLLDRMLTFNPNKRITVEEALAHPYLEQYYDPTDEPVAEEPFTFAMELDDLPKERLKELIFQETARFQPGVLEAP
Chain of Dual specificity mitogen-activated protein kinase kinase 2 (Homo sapiens) (P36507 whole entry): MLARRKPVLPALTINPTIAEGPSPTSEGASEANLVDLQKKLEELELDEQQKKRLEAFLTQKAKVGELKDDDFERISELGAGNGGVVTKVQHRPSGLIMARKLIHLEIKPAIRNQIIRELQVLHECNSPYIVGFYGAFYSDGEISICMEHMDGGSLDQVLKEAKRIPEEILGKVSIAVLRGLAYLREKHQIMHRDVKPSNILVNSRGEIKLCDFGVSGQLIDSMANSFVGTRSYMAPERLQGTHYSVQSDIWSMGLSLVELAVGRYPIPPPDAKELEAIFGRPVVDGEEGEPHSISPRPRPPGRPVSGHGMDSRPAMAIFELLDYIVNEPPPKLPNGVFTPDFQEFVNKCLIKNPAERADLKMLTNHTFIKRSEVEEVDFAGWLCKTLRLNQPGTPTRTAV
Chain of Rho-associated protein kinase 2 (Homo sapiens) (O75116 whole entry, looked up): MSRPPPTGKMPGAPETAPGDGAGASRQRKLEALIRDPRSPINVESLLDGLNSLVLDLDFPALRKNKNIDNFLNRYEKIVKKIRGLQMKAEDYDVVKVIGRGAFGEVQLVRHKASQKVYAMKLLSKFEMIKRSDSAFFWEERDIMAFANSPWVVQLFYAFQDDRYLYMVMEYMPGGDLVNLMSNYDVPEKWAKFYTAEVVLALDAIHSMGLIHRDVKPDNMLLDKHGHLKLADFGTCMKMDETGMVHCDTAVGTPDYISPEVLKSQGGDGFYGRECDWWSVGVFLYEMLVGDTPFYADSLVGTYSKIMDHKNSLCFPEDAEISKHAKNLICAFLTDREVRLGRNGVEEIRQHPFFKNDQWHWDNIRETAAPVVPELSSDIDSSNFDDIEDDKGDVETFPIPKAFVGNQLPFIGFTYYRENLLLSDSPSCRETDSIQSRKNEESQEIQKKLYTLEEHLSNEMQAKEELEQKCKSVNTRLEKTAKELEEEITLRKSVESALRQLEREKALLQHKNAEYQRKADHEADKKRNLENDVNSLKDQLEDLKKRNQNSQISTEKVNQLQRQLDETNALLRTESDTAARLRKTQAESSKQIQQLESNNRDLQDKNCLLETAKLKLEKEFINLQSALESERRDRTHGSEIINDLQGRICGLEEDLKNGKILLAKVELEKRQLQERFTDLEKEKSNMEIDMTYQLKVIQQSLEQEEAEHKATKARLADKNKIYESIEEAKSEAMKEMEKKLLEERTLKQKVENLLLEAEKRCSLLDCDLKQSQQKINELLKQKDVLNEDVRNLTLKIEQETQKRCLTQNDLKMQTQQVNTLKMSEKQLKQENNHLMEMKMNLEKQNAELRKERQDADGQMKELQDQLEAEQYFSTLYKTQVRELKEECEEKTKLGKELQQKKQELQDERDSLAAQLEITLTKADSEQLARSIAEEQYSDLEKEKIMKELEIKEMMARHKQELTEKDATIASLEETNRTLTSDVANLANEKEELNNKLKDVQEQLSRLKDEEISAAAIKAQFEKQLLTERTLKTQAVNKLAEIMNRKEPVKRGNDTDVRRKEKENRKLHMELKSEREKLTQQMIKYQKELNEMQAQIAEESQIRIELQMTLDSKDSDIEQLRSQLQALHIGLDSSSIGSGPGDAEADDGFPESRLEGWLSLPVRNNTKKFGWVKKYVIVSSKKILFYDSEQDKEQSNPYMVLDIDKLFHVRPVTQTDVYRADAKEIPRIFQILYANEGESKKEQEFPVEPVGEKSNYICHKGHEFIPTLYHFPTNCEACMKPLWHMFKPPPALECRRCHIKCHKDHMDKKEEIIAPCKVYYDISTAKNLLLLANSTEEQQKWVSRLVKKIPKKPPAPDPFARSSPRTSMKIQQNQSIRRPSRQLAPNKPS

- inhibition [2]: 27%
- inhibition [3]: -3%
- inhibition [6]: Active
- inhibition [7]: 16%
- Activity [8]: Active
- inhibition [9]: 14%
- inhibition [10]: Active
- inhibition [11]: Active
- inhibition [12]: -5%
- inhibition [14]: inactive
- inhibition [16]: -1%
- inhibition [18]: 38%
- inhibition [19]: 21%
- inhibition [28]: 76%
- inhibition [29]: 11%
SMILES: NCCN1C(=O)S/C(=C\CCC2CCCCC2)C1=O
- Activity [1]: 0.7%
- Activity [4]: 49.9%
- Activity [5]: 2.1%
- Activity [13]: 3.8%
- Activity [15]: 23.6%
- Activity [17]: 1.4%
- GI50 [20]: 1400 nM
- Activity [21]: 16.5%
- viability at 3 µM [22]: 90.1%
- viability at 10 µM [23]: 62.8%
- Activity [24]: 2.1%
- Activity [25]: Active
- inhibition [26]: Active
- Activity [27]: 3.5%
- viability at 20 µM [30]: 65.5%
